Columns and labels:
BMP-2 = details: known effect; ref [4],[5]; cited from earlier work
pSmad1/5 = assay: Western blot of Smad phosphorylation in C2C12 cells; format: cell-based, mouse
C2C12 cells = assay: Mineralization assay; format: cell-based, mouse; details: BMP-2 100 ng/mL; heparin 0.62 μM (10 μg/mL) or PA 25 μM; 10 days
noggin [1] = assay: SPR binding to immobilized noggin; details: heparin 0.01-100 µM or PA 1 10-60 µM; HEPES buffer pH 7.6, 25 °C
noggin [2] = details: C2C12 cells; ref [5],[41]; cited from earlier work
[3] = tested on: BMP-2 signaling in C2C12 cells; assay: BMP-2 induced ALP activity in C2C12 cells; format: cell-based, mouse; details: BMP-2 75 ng/mL, 3 days; for enhancement of BMP-2 induced ALP activity, in words: PA or monosaccharide 25 μM, n = 8
[4] = SAXS / cryo-TEM of self-assembly; format: physicochemical; details: cryo-TEM at 25 μM or SAXS
[5] = tested on: BMP-4 signaling in C2C12 cells; assay: BMP-4 induced ALP activity in C2C12 cells; format: cell-based, mouse; details: BMP-4 75 ng/mL, monosaccharide 1 25 μM, 3 days; n = 8
How it was run: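 C2C12 cells were co-treated with BMP-4 (75 ng/mL) and either the glycopeptide amphiphile nanostructure or the free sulfated monosaccharide, each at 25 μM. Osteoblast differentiation was read out as alkaline phosphatase (ALP) activity. Results are reported as mean ± SEM with n = 8.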

Heparin
half-life of BMP-2 (BMP-2): prolong the half-life of BMP-2
pSmad1/5 accumulation with BMP-2 (pSmad1/5; BMP-2 75 ng/mL, 3 h, heparin 0.62 μM or PA 1 25 μM, n = 3): significantly higher relative to that with BMP-2 alone
pSmad1/5 accumulation without BMP-2 (pSmad1/5; heparin 0.62 μM or PA 1 25 μM, no BMP-2): did not enhance accumulation of pSmad proteins
matrix mineralization of C2C12 cells (C2C12 cells): inhibited BMP-2 (100 ng/mL) dependent mineralization
SPR binding to noggin (noggin [1]): did not observe a strong binding to noggin
effect on noggin activity (noggin [2]): binds and inhibits noggin activity, thereby rescuing BMP signaling and the subsequent ALP expression in C2C12 cells
enhancement of ALP expression vs BMP-2 alone, factor ([3]; normalized to DNA, dose response for heparin and HS): 5
enhancement of BMP-2 induced ALP activity, in words [3]: more potent response than HS

c1ccc2c(-c3cnn4cc(-c5ccc(N6CCNCC6)cc5)cnc34)ccnc2c1 [LDN-193189]
BMP-2 mediated Smad phosphorylation with LDN-193189 (pSmad1/5; LDN-193189 0.5 μM, BMP-2 75 ng/mL, regardless of heparin or PA 1): impeded the BMP-2 mediated phosphorylation of Smads

CC(=O)N[C@H]1[C@H](OCCN=[N+]=[N-])O[C@H](COS(=O)(=O)O)[C@@H](OS(=O)(=O)O)[C@@H]1OS(=O)(=O)O [monosaccharide 1, 2-Azidoethyl 2-acetamido-3,4,6-tri-O-sulfo-2-deoxy-β-D-glycopyranoside]
enhancement of BMP-2 induced ALP activity, in words [3]: found this not to be the case
self-assembly / supramolecular structure [4]: absence of any significant supramolecular structure
amplification of BMP-4 signaling (ALP activity) [5]: found this not to be the case

Source: article PMC5553550 (Nature nanotechnology, 2017)
